# Laboratory results reported in ChEMBL document CHEMBL1142550, “Thiopyrano[2,3-e]indol-2-ones: angelicin heteroanalogues with potent photoantiproliferative activity” (Bioorg Med Chem, 2008).
# Calls of active or inactive are those of the source. The calls are words filed in the database; no cut-off is given here.
# Experiments:
# HT-1080 [1] = assay: Photocytotoxicity against human HT1080 cells treated 30 mins before 2.5 J/cm'2 UVA irradiation measured after 72 hrs by MTT assay; type: functional, cell-based; details: HT-1080, light or radiation study
# LoVo [2] = assay: Photocytotoxicity against human LoVo cells treated 30 mins before 3.75 J/cm'2 UVA irradiation measured after 72 hrs by MTT assay; type: functional, cell-based; details: light or radiation study
# Jurkat [3] = assay: Photocytotoxicity against human JURKAT cells treated 30 mins before 2.5 J/cm'2 UVA irradiation measured after 72 hrs by MTT assay; type: functional, cell-based; details: light or radiation study
# [4] = Photocytotoxicity against human NCTC 2544 cells treated 30 mins before 2.5 J/cm'2 UVA irradiation measured after 72 hrs by MTT assay; type: functional, cell-based; details: NCTC-2544, light or radiation study
# LoVo [5] = assay: Photocytotoxicity against human LoVo cells treated 30 mins before 2.5 J/cm'2 UVA irradiation measured after 72 hrs by MTT assay; type: functional, cell-based; details: light or radiation study
# HT-1080 [6] = assay: Photocytotoxicity against human HT1080 cells treated 30 mins before 3.75 J/cm'2 UVA irradiation measured after 72 hrs by MTT assay; type: functional, cell-based; details: HT-1080, light or radiation study
# [7] = Photocytotoxicity against human NCTC 2544 cells treated 30 mins before 3.75 J/cm'2 UVA irradiation measured after 72 hrs by MTT assay; type: functional, cell-based; details: NCTC-2544, light or radiation study
# Jurkat [8] = assay: Photocytotoxicity against human JURKAT cells treated 30 mins before 3.75 J/cm'2 UVA irradiation measured after 72 hrs by MTT assay; type: functional, cell-based; details: light or radiation study
# HL-60 [9] = assay: Photocytotoxicity against human HL-60 cells treated 30 mins before 3.75 J/cm'2 UVA irradiation measured after 72 hrs by MTT assay; type: functional, cell-based; details: HL-60, light or radiation study
# HL-60 [10] = assay: Photocytotoxicity against human HL-60 cells treated 30 mins before 2.5 J/cm'2 UVA irradiation measured after 72 hrs by MTT assay; type: functional, cell-based; details: HL-60, light or radiation study
# Erythrocyte = assay: Induction of protein photodamage of human erythrocyte ghost plasmatic membrane assessed as disappearance of the spectrin subunit bands at 10 uM treated 30 mins before 2.5 J/cm'2 UVA irradiation by electrophoresis; type: cell-based
# Outline: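 Erythrocyte ghost membranes (1.0 mg/ml protein) were irradiated with drug at increasing UVA doses.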
# LoVo [11] = assay: Photocytotoxicity against human LoVo cells at 1.25 uM treated 30 mins before 2.5 J/cm'2 UVA irradiation measured after 72 hrs by MTT assay in presence of reduced glutathione; type: functional, cell-based
# Outline: (§1)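 LoVo cells were seeded at 5×10³ per well in Ham's F12/10% FCS. Drug 1.25 μM was given with an additive: BHA 10⁻⁵ M, DMTU 1 mM, GSH 1 mM or NaN₃ 10 mM. After 30 min in HBSS at 37 °C, cells received UVA 2.5 J cm⁻², and MTT viability was read 72 h later.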
# Jurkat [12] = assay: Induction of apoptosis in human JURKAT cells assessed as lysosomal damage treated 30 mins before 2.5 J/cm'2 UVA irradiation measured after 24 hrs by flow cytometry; type: functional, cell-based
# Outline: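 Jurkat cells were irradiated (2.5 J cm⁻²) with drug at several concentrations. At 24 h cells were stained with acridine orange 5 μg/mL for 15 min at 37 °C, washed, and analysed by flow cytometry (ex 488, em 546 nm).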
# Jurkat [13] = assay: Induction of apoptosis in human JURKAT cells assessed as increase in cardiolipin oxidation treated 30 mins before 2.5 J/cm'2 UVA irradiation measured after 24 hrs by N-nonyl acridine orange staining; type: functional, cell-based
# Outline: (§2)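 Jurkat cells were irradiated (UVA 2.5 J cm⁻²) with drug at several concentrations. At 24 h they were resuspended in HBSS with hydroethidine 0.1 μM, DCFDA 2.5 μM or NAO 5.0 μM for 30 min at 37 °C. Flow cytometry used ex 488 nm, em 585 nm (HE) or 530 nm (DCFDA, NAO). Values are means ± SEM, n=3.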
# LoVo [14] = assay: Photocytotoxicity against human LoVo cells at 1.25 uM treated 30 mins before 2.5 J/cm'2 UVA irradiation measured after 72 hrs by MTT assay in presence of 2,6-di-t-butylhydroxyanisole; type: functional, cell-based; outline: as §1
# Escherichia coli [15] = assay: Induction of DNA photodamage of Escherichia coli pBR322 exposed to 3.5 J/cm'2 UVA irradiation
# Outline: (§3)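 pBR322 supercoiled plasmid (100 ng) in 10 mM phosphate buffer pH 7.2 irradiated with UVA (365 nm, 4.0 mW cm⁻²; 3.5 J cm⁻²) at [DNA]/[drug] ratios 1, 2 and 4. Aliquots were then incubated at 37 °C with Fpg or Endo III. Scavenger runs used drug ratio 1 with mannitol 10 mM, GSH 1 mM or NaN₃ 10 mM. Samples were run on 1% agarose in TAE, 70 V, 4 h. Read-out was % form II by densitometry, mean ± SEM of three independent experiments.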
# LoVo [16] = assay: Photocytotoxicity against human LoVo cells at 1.25 uM treated 30 mins before 2.5 J/cm'2 UVA irradiation measured after 72 hrs by MTT assay in presence of N-N'-dimethylthiourea; type: functional, cell-based; outline: as §1
# Nucleic Acid [17] = assay: Induction of DNA photodamage of salmon testes DNA assessed as DNA intercalation by circular dichroism; type: nucleic-acid assay; details: Salmonidae
# Outline: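 Circular dichroism of salmon testes DNA (2 μM) with ligand at ligand/DNA ratios 0.02 and 0.04 in phosphate buffer. Spectra are the average of 4 scans.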
# Jurkat [18] = assay: Induction of apoptosis in human JURKAT cells assessed as increase in reactive oxygen species release treated 30 mins before 2.5 J/cm'2 UVA irradiation measured after 24 hrs by hydroethidine staining; type: functional, cell-based; outline: as §2
# Jurkat [19] = assay: Induction of apoptosis in human JURKAT cells assessed as caspase 3 activation treated 30 mins before 2.5 J/cm'2 UVA irradiation measured after 24 hrs by colorimetric assay
# Escherichia coli [20] = assay: Induction of DNA photodamage of Escherichia coli pBR322 exposed to 3.5 J/cm'2 UVA irradiation in presence of endonuclease 3; outline: as §3
# Jurkat [21] = assay: Induction of apoptosis in human JURKAT cells assessed as decrease in intracellular GSH levels treated 30 mins before 2.5 J/cm'2 UVA irradiation measured after 24 hrs by flow cytometry; type: functional, cell-based
# Outline: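 Jurkat cells were irradiated (2.5 J cm⁻²) with drug at several concentrations. At 24 h cells were harvested and incubated with monobromobimane 50 μM for 10 min at 37 °C. GS-mBBr was measured by flow cytometry (ex 354, em 450). Values are mean ± SEM, n=3.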
# Jurkat [22] = assay: Induction of apoptosis in human JURKAT cells homogenate assessed as lipid peroxidation treated 30 mins before 2.5 J/cm'2 UVA irradiation measured after 24 hrs by thiobarbituric acid assay; type: functional, cell-based
# Outline: (§4)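 Cells were grown 2 days to confluence, then irradiated in HBSS with drug 10 μM at varied UVA doses. At 24 h, the TBA test was run on supernatant and on cell homogenates. Malonaldehyde was quantified against a 1,1,3,3-tetraethoxypropane standard and expressed as nmol TBARS per total protein.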
# Jurkat [23] = assay: Induction of necrosis in human JURKAT cell sat 5.0 uM treated 30 mins before 2.5 J/cm'2 UVA irradiation measured after 24 hrs; type: functional
# Outline: (§5)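 Jurkat cells were exposed to drug in HBSS pH 7.2 (from DMSO stock) for 30 min at 37 °C, then given UVA 2.5 J cm⁻² (365 nm) at several concentrations. After 24 h, cells were stained with Annexin V-FITC plus propidium iodide and analysed by flow cytometry (ex 488 nm; em 525 nm FITC, 560–680 nm PI).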
# Jurkat [24] = assay: Induction of apoptosis in human JURKAT cells assessed as reduction in mitochondrial membrane potential at 5 uM treated 30 mins before 2.5 J/cm'2 UVA irradiation measured after 24 hrs by flow cytometry; type: functional, cell-based
# Outline: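 Jurkat cells were treated with drug at 5 μM and UVA 2.5 J cm⁻², then sampled at different times after irradiation. Cells were resuspended in HBSS with JC-1 2.5 μM for 10 min at 37 °C, then analysed by flow cytometry. Values are mean ± SEM of three experiments.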
# Jurkat [25] = assay: Induction of apoptosis in human JURKAT cells supernatant assessed as lipid peroxidation treated 30 mins before 2.5 J/cm'2 UVA irradiation measured after 24 hrs by thiobarbituric acid assay; type: functional, cell-based; outline: as §4
# Escherichia coli [26] = assay: Induction of DNA photodamage of Escherichia coli pBR322 exposed to 3.5 J/cm'2 UVA irradiation in presence of reduced glutathione; outline: as §3
# Jurkat [27] = assay: Induction of apoptosis in human JURKAT cells assessed as annexin V positive cells treated 30 mins before 2.5 J/cm'2 UVA irradiation measured after 24 hrs by flow cytometry; type: functional, cell-based; outline: as §5
# Jurkat [28] = assay: Induction of apoptosis in human JURKAT cells assessed as increase in reactive oxygen species release treated 30 mins before 2.5 J/cm'2 UVA irradiation measured after 24 hrs by DCFDA staining; type: functional, cell-based; outline: as §2
# LoVo [29] = assay: Photocytotoxicity against human LoVo cells at 1.25 uM treated 30 mins before 2.5 J/cm'2 UVA irradiation measured after 72 hrs by MTT assay in presence of sodium azide; type: functional, cell-based; outline: as §1
# Escherichia coli [30] = assay: Induction of DNA photodamage of Escherichia coli pBR322 exposed to 3.5 J/cm'2 UVA irradiation in presence of sodium azide; outline: as §3
# Nucleic Acid [31] = assay: Induction of DNA photodamage of salmon testes DNA assessed as DNA intercalation by linear dichroism; type: nucleic-acid assay; details: Salmonidae
# Outline: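 Linear dichroism in a flow cell with salmon testes DNA at 2.27 mM in phosphate buffer, ligand/DNA r = 0, 0.02 and 0.04. Absorbance spectra were recorded alongside.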
# Escherichia coli [32] = assay: Induction of DNA photodamage of Escherichia coli pBR322 exposed to 3.5 J/cm'2 UVA irradiation in presence of formamidopyrimidine DNA glycosylase; outline: as §3
# Escherichia coli [33] = assay: Induction of DNA photodamage of Escherichia coli pBR322 exposed to 3.5 J/cm'2 UVA irradiation in presence of mannitol; outline: as §3
compound,measurement,setting,value
Cc1cc2c(n1-c1ccccc1)CCc1ccc(=O)sc1-2,IC50,HT-1080 [1],11 µM
same,IC50,LoVo [2],12.3 µM
same,IC50,Jurkat [3],4.2 µM
same,IC50,[4],> 20 µM
same,IC50,LoVo [5],> 20 µM
same,IC50,HT-1080 [6],10.5 µM
same,IC50,[7],> 20 µM
same,IC50,Jurkat [8],3.5 µM
same,IC50,HL-60 [9],2.7 µM
same,IC50,HL-60 [10],6.2 µM
Cc1cc2c(n1Cc1ccccc1)CCc1ccc(=O)sc1-2,IC50,HT-1080 [1],11.2 µM
same,IC50,Jurkat [3],4 µM
same,IC50,[4],> 20 µM
same,IC50,LoVo [5],> 20 µM
same,IC50,HT-1080 [6],9.8 µM
same,IC50,[7],> 20 µM
same,IC50,Jurkat [8],2.2 µM
same,IC50,HL-60 [10],4 µM
Cc1cc2c(n1S(=O)(=O)c1ccccc1)CCc1ccc(=O)sc1-2,IC50,HT-1080 [1],> 20 µM
same,IC50,LoVo [2],> 20 µM
same,IC50,Jurkat [3],7.3 µM
same,IC50,[4],> 20 µM
same,IC50,LoVo [5],> 20 µM
same,IC50,HT-1080 [6],> 20 µM
same,IC50,[7],> 20 µM
same,IC50,Jurkat [8],5 µM
same,IC50,HL-60 [9],> 10 µM
same,IC50,HL-60 [10],> 10 µM
Cc1cc2c3sc(=O)ccc3ccc2n1C,IC50,HT-1080 [1],0.9 µM
same,Activity,Erythrocyte,Active
same,Activity,LoVo [11],inactive
same,Activity,Jurkat [12],Active
same,IC50,Jurkat [3],0.5 µM
same,Activity,Jurkat [13],Active
same,Activity,LoVo [14],inactive
same,IC50,[4],2.1 µM
same,Activity,Escherichia coli [15],inactive
same,Activity,LoVo [16],inactive
same,Activity,Nucleic Acid [17],inactive
same,Activity,Jurkat [18],Active
same,Activity,Jurkat [19],Active
same,Activity,Escherichia coli [20],Active
same,Activity,Jurkat [21],Dose-dependent effect
same,IC50,HT-1080 [6],0.6 µM
same,Activity,Jurkat [22],Active
same,Activity,Jurkat [23],2%
same,Activity,Jurkat [24],Active
same,Activity,Jurkat [25],Active
same,Activity,Escherichia coli [26],inactive
same,IC50,[7],1.6 µM
same,Activity,Jurkat [27],Dose-dependent effect
same,Activity,Jurkat [28],Active
same,IC50,Jurkat [8],0.2 µM
same,Activity,LoVo [29],Active
same,Activity,Escherichia coli [30],inactive
same,Activity,Nucleic Acid [31],inactive
same,Activity,Escherichia coli [32],Active
same,Activity,Escherichia coli [33],inactive
